A selection: hits, their analogues and other compounds. The true share with any hit is near 1.7%.
S1P2 ag = agonists of human S1P2 receptor; S1P2-expressing cell line, agonist reporter read-out; 97,000 tested, 0.46% active; activation, % at 4.5 µM; in the data active = activation above about 16%;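 also: 0% = vehicle low control and 100% = maximal reference agonist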
HIV Rev-RRE inh = HIV Rev-RRE protein-RNA interaction inhibition. P05866. Rev peptide-RRE RNA binding, FRET. inhibition, % at 8 µM. 97,000 tested, 0.79% active. AID 704;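 active = inhibition above the screen-wide mean plus 3 SD, cut at about 35% in these data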;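 also: 0% = median DMSO wells and 100% = median Neomycin B control wells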
Target sequence (P05866 whole entry, looked up): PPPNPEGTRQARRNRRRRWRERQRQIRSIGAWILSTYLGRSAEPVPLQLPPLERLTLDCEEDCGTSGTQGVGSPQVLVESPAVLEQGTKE
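Test system: Cy5-tagged RRE RNA duplex with fluorescein-tagged Rev peptide | Read-out: % inhibition of FRET ratio versus controls | Probe or stimulus: Labelled Rev peptide | Incubation: 5 min RNA-compound premix plus 15 min binding step, 25 °C | Technique: FRET fluorescence readout | Benchmarks: DMSO low control, neomycin B high control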
S1P2 blocker = S1P2 (human) receptor antagonism; 97,000 tested, 0.21% active; cell-based S1P2 antagonist assay, inhibition at 5 uM; AID 736; inhibition, % at 5 µM; O95136; in the data active = inhibition above about 45%;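 also: CRE beta-lactamase reporter cells expressing human S1P2 stimulated with S1P; 0% = agonist at EC80 alone and 100% = agonist plus reference antagonist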
GALR2 agonist = agonists of human galanin receptor 2 (GALR2) | O43603 | GALR2-expressing cells, agonist activation read-out | activation, % (concentration not given with the values) | 140,000 tested, 0.48% active | AID 803; in the data active = activation above about 5%, passing the limit was not always enough;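 also: 0% = vehicle buffer wells and 100% = reference agonist at full effect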
Target sequence (O43603 whole entry, looked up): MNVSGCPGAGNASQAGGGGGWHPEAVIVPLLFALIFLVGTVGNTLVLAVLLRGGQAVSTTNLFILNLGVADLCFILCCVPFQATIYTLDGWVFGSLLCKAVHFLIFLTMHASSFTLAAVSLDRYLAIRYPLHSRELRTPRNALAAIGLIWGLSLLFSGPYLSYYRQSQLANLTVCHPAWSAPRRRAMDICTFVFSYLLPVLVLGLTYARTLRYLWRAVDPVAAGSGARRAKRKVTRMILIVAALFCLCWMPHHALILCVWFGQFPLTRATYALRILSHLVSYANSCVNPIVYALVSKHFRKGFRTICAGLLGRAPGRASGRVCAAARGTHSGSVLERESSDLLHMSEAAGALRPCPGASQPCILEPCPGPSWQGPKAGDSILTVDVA
GALR2 blocker = blocks the human galanin receptor 2; O43603; GALR2-expressing cells, antagonist mode; inhibition, % at 4 µM; 140,000 tested, 0.39% active; AID 828;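 also: cells stimulated with galanin 1-16 at roughly its EC80; 0% = agonist challenge control and 100% = basal control without agonist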
EphB4 antag = EphB4-ephrin-B2 interaction antagonism; EphB4 LBD / TNYL-RAW-Alexa532 peptide, fluorescence polarization; P54760; AID 720; 97,000 tested, 0.15% active; inhibition, % at 7 µM;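 active = inhibition above the screen-wide mean inhibition plus 3 SD, cut at about 15% in these data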;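 also: 0% = DMSO wells and 100% = excess unlabeled TNYL-RAW peptide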
GALR2 ant conf = confirmation of human galanin receptor 2 (GALR2) antagonists | 480 tested, 60% active | AID 866 | shares compounds with GALR2 blocker | GALR2-expressing cells, antagonist mode, inhibition | inhibition, % at 4 µM;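 also: cells stimulated with galanin at about its EC80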
BLA inh counter = inhibits beta-lactamase reporter in GALR2 antagonist counterscreen | shares compounds with GALR2 blocker | CHO NFAT-BLA reporter, beta-lactamase FRET, thapsigargin-stimulated | inhibition, % at 4.2 µM | 480 tested, 36% active;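 active = inhibition above the mean inhibition across tested compounds plus 3 SD, cut at about 27% in these data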;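 also: 0% = 500 nM thapsigargin stimulated wells and 100% = unstimulated BSA only wells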
* = called active by the depositor; / = no result shown; [ ] = remark or other dose. Rule as the data show it, unless noted: active = inhibition above about 27%; inactive = the rest.

SMILES | S1P2 ag | HIV Rev-RRE inh | S1P2 blocker | GALR2 agonist | GALR2 blocker | EphB4 antag | GALR2 ant conf | BLA inh counter
CC1CC(C)CN(S(=O)(=O)c2ccc(Oc3ccc([N+](=O)[O-])cc3)cc2)C1 (stereo not drawn) | / | / | / | -1.9 | -1.9 | / | / | /
Cc1ccc(NS(=O)(=O)c2ccc(CCC(=O)NC3CC3)cc2)cc1 | -2.7 | 0.7 | -4.0 | -4.0 | 28.1* | -5.0 | 10.0 | 11.5
CC(=O)c1c(C)[nH]c(C(=O)COc2cc(C)ccc2C(C)C)c1C | -1.3 | 17.9 | 65.6* | -1.7 | 32.6* | -2.4 | 49.7* | 18.5
O=S(=O)(NNc1ccc(Cl)nn1)c1ccc(F)cc1 | / | / | / | -0.1 | 3.9 | / | / | /
CCOC(=O)CC1=NN(c2ccccc2)C(=O)/C1=C\c1ccc(OC)cc1OC | / | / | / | -0.7 | -5.0 | / | / | /
COc1cc(SC)ccc1C(=O)Nc1ccc2c(c1)OCCO2 | -10.2 | 10.1 | -22.8 | 0.5 | -7.8 | -9.2 | / | /
CCOC(=O)c1cc(NC(=O)c2ccoc2C)cc(C(=O)OCC)c1 | -2.8 | 4.5 | -16.1 | -0.7 | -13.0 | -6.0 | / | /
O=C(c1ccc(CN2CCc3ccccc3C2)cc1)N1CCN(c2ccc(F)cc2)CC1 | -5.4 | 1.6 | 3.8 | -2.1 | -2.1 | -3.3 | / | /
Cc1ccccc1Nc1nc2ccccc2s1 | / | / | / | -0.5 | 9.0 | / | / | /
CC(=O)c1c(C)[nH]c(C(=O)COc2ccc(C#N)cc2)c1C | -6.6 | 3.6 | 8.3 | -0.9 | 8.0 | -2.7 | / | /
CCOc1cnn(-c2cc(Oc3ccc(C)cc3)ncn2)c(=O)c1Cl | -5.6 | 1.2 | 0.8 | -1.3 | 27.5* | 2.6 | 3.2 | 9.7
COC(=O)/C(=C1/Oc2cc(C)oc(=O)c2S1)C(F)(F)F | / | / | / | -1.6 | 61.1* | / | 66.5* | 51.2*
CC1=C(C)/C(=N\OS(=O)(=O)c2ccccc2)C=CC1=O | -0.8 | 6.7 | 96.0* | -1.9 | 77.4* | -2.2 | 78.0* | 70.8*
Cc1ccc(-c2nc(SCC(=O)Nc3cc(S(=O)(=O)N4CCCCC4)ccc3Cl)n[nH]2)cc1 | / | / | / | -0.5 | 0.6 | / | / | /
Cn1c(=O)c(NCCc2ccccc2)c2c3c(cccc31)C(=O)c1ccccc1-2 | -4.0 | 140.4*[fluorescence artefact?] | 28.5 | 0.7 | 40.4* | 119.3*[fluorescence artefact?] | 38.3* | 41.9*
Cc1ccccc1Nc1cccc2nonc12 | / | / | / | -2.8 | 33.1* | / | 37.6* | 46.8*
COc1cc2c(cc1OC)CN(CC(=O)Nc1ccccc1C#N)CC2 | 1.0 | 12.0 | 4.2 | -1.7 | 5.0 | 1.1 | / | /
N#Cc1c(-c2ccc(Br)cc2)cc(-c2cccnc2)nc1N | / | / | / | 3.4 | 7.2 | / | / | /
COc1cccc(C2=CC(c3ccccc3)n3nnnc3N2)c1 (stereo not drawn) | -2.1 | 12.5 | -1.6 | 0.5 | 18.7 | -6.4 | / | /
Cc1cccc(C)c1NC(=O)Cn1nc(-c2ccccc2)nc1-c1ccccc1 | -4.7 | -5.1 | 13.3 | -1.7 | 2.2 | -3.8 | / | /
Cc1ccc(S(=O)(=O)O/N=C2\CCCc3ccccc32)cc1 | -5.8 | 10.3 | 1.8 | -5.7 | 4.7 | 3.5 | / | /
O=c1cc2[nH]c3ccccc3c(=O)n2nc1-c1ccccc1 | -9.4 | 18.9 | 7.3 | -3.1 | 15.8 | 8.2 | / | /
O=C(Nc1ccc2nc(-c3cccnc3)[nH]c2c1)C12CC3CC(CC(C3)C1)C2 | -7.0 | -1.9 | 4.1 | -2.8 | 42.5* | 0.0 | 29.6* | 9.6
O=C(CSc1nnnn1C1CC2CCC1C2)Nc1ccnc2ccccc12 (stereo not drawn) | / | / | / | -0.4 | 45.4* | / | 63.7* | 20.1
O=[N+]([O-])c1cc(-c2ncccn2)c([N+](=O)[O-])s1 | / | / | / | -0.9 | 45.1* | / | 55.5* | 26.5
SMILES | S1P2 ag | HIV Rev-RRE inh | S1P2 blocker | GALR2 agonist | GALR2 blocker | EphB4 antag | GALR2 ant conf | BLA inh counter
CCOC(=O)COc1ccccc1/C=C\[N+](=O)[O-] | / | / | / | -3.5 | 29.8* | / | 43.1* | 30.3*
Clc1ccc(CSc2ncccn2)cc1 | -6.1 | 7.3 | 0.1 | -0.6 | -10.8 | 0.7 | / | /
Cc1[nH]c2ccccc2c1/C=C(\C#N)C(=O)NCc1ccccc1 | / | / | / | 0.1 | 32.5* | / | 21.8 | 4.5
COc1ccc(C2CC(c3ccccc3)=NN2c2ccc(N)cc2)cc1 (stereo not drawn) | / | / | / | -0.4 | 14.4 | / | / | /
O=C(N/N=C/c1cc(Cl)ccc1O)c1ccc(Br)cc1 | / | / | / | 0.2 | 2.0 | / | / | /
COc1ccc2c(C)cc(N3CCOCC3)nc2c1 | -6.2 | 10.8 | 3.3 | -1.6 | -4.9 | 6.6 | / | /
Cc1ccccc1Oc1cc(-n2ncc(Cl)c(Cl)c2=O)ncn1 | / | / | / | -1.8 | 81.7* | / | 97.4* | 103.3*
Cn1c(-c2c(N)n(-c3ccccc3)c3nc4ccccc4nc23)nc2ccccc21 | / | / | / | 0.3 | 33.1* | / | 34.5* | 47.3*
Nc1nc(SCC(=O)Nc2ccccc2Sc2ccccc2)n[nH]1 | -5.3 | 0.8 | -12.1 | -1.8 | -0.9 | -0.7 | / | /
